Square brackets hold non-standard residues; d marks the D form. Peptide text beside a SMILES is read from it. pGlu = O=C1CC[C@@H](C(=O)O)N1
Legend:
[1] = target: T1, Gonadotropin-releasing hormone receptor (Rattus norvegicus) (UniProt P30969); test: Antagonist activity at LH-RH receptor in Sprague-Dawley rat pituitary gland assessed as change in LH-RH-induced luteinizing hormone release at 10 ug/ml preincubated for 2 hrs followed by LH-RH addition at 5th and 6th hr 5 mins post drug addition and measured every hour for 4 hrs by RIA
T1 sequence (whole entry): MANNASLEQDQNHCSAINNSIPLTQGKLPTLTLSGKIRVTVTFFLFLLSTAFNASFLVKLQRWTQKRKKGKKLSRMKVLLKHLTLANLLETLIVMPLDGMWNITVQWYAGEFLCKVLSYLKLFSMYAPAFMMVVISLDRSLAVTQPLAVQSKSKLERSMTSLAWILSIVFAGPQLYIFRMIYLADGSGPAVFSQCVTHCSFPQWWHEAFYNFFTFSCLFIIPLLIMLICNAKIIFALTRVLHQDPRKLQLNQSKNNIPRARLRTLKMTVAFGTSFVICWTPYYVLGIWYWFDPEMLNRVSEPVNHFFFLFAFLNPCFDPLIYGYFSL
How it was run: (§1)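 Two pituitaries from 20-day-old female rats were incubated in 1 mL lactated Ringer's at 37 °C with shaking for 6 h, with medium replaced hourly. Analogue was added in hours 3–6. LH-RH at 0.3 ng/mL was added in hours 5–6, 5 min after the analogue. LH and FSH were measured by RIA against the LER-1240-2 or FSH standard and reported as Δ ng/mL ± SEM with p values.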

[2] = target: T1, Gonadotropin-releasing hormone receptor (Rattus norvegicus); test: Antagonist activity at LH-RH receptor in Sprague-Dawley rat pituitary gland assessed as change in LH-RH-induced follicle-stimulating hormone release at 100 ug/ml preincubated for 2 hrs followed by LH-RH addition at 5th and 6th hr 5 mins post drug addition and measured every hour for 4 hrs by RIA; how it was run: as §1
[3] = target: T1, Gonadotropin-releasing hormone receptor (Rattus norvegicus); test: Agonist activity at LH-RH receptor in Sprague-Dawley rat pituitary gland assessed as change in follicle-stimulating hormone release at 100 ug/ml incubated for 4 hrs measured every hour for 4 hrs by RIA
How it was run: (§2)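 Two pituitaries from 20-day-old female rats per beaker, in 1 mL lactated Ringer's at 37 °C with shaking, 6 h total. Medium was replaced hourly. After two preincubation hours the analogue was present alone in hours 3–6 (peptide in µg/mL of medium). LH and FSH were measured by RIA as ng of LH-LER-1240-2 or FSH standard, given as Δ ± SEM with p values.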

[4] = target: T1, Gonadotropin-releasing hormone receptor (Rattus norvegicus); test: Agonist activity at LH-RH receptor in Sprague-Dawley rat pituitary gland assessed as change in luteinizing hormone release at 100 ug/ml incubated for 4 hrs measured every hour for 4 hrs by RIA; how it was run: as §2
[5] = target: T1, Gonadotropin-releasing hormone receptor (Rattus norvegicus); test: Antagonist activity at LH-RH receptor in Sprague-Dawley rat pituitary gland assessed as change in LH-RH-induced follicle-stimulating hormone release at 10 ug/ml preincubated for 2 hrs followed by LH-RH addition at 5th and 6th hr 5 mins post drug addition and measured every hour for 4 hrs by RIA; how it was run: as §1
[6] = target: T1, Gonadotropin-releasing hormone receptor (Rattus norvegicus); test: Antagonist activity at LH-RH receptor in Sprague-Dawley rat pituitary gland assessed as change in LH-RH-induced luteinizing hormone release at 1 ug/ml preincubated for 2 hrs followed by LH-RH addition at 5th and 6th hr 5 mins post drug addition and measured every hour for 4 hrs by RIA; how it was run: as §1
[7] = target: T1, Gonadotropin-releasing hormone receptor (Rattus norvegicus); test: Antagonist activity at LH-RH receptor in Sprague-Dawley rat pituitary gland assessed as change in LH-RH-induced follicle-stimulating hormone release at 1 ug/ml preincubated for 2 hrs followed by LH-RH addition at 5th and 6th hr 5 mins post drug addition and measured every hour for 4 hrs by RIA; how it was run: as §1
[8] = target: T1, Gonadotropin-releasing hormone receptor (Rattus norvegicus); test: Antagonist activity at LH-RH receptor in Sprague-Dawley rat pituitary gland assessed as change in LH-RH-induced luteinizing hormone release at 100 ug/ml preincubated for 2 hrs followed by LH-RH addition at 5th and 6th hr 5 mins post drug addition and measured every hour for 4 hrs by RIA; how it was run: as §1

| SMILES | Activity [1] | Activity [2] | Activity [3] | Activity [4] | Activity [5] | Activity [6] | Activity [7] | Activity [8] |
| --- | --- | --- | --- | --- | --- | --- | --- | --- |
| CC(C)C[C@H](NC(=O)[C@@H]1CCC(=O)N1)C(=O)N[C@@H](C)C(=O)N[C@@H](CO)C(=O)N[C@@H](Cc1ccc(O)cc1)C(=O)N[C@H](C)C(=O)N[C@@H](CC(C)C)C(=O)N[C@@H](CCCNC(=N)N)C(=O)N1CCC[C@H]1C(=O)NCC(N)=O | 149 ng/mL | 5850 ng/mL | -351 ng/mL | 13 ng/mL | 8150 ng/mL | 230 ng/mL | 7020 ng/mL | 115 ng/mL |
| CCNC(=O)[C@@H]1CCCN1C(=O)[C@H](CCCNC(=N)N)NC(=O)[C@H](CC(C)C)NC(=O)[C@@H](C)NC(=O)[C@H](Cc1ccc(O)cc1)NC(=O)[C@H](CO)NC(=O)[C@H](C)NC(=O)[C@@H](NC(=O)[C@@H]1CCC(=O)N1)[C@@H](C)CC |  | 1910 ng/mL | 1020 ng/mL | 42 ng/mL |  |  |  | 49 ng/mL |
| CCNC(=O)[C@@H]1CCCN1C(=O)[C@H](CCCNC(=N)N)NC(=O)[C@H](CC(C)C)NC(=O)[C@@H](C)NC(=O)[C@H](Cc1ccc(O)cc1)NC(=O)[C@H](CO)NC(=O)[C@H](C)NC(=O)[C@H](CC)NC(=O)[C@@H]1CCC(=O)N1 | 56 ng/mL | 1780 ng/mL | 184 ng/mL | -3 ng/mL | 2970 ng/mL | 157 ng/mL | 2610 ng/mL | 62 ng/mL |
| CC(C)C[C@H](NC(=O)CNC(=O)[C@H](Cc1ccc(O)cc1)NC(=O)[C@H](CO)NC(=O)[C@H](CC(N)=O)NC(=O)[C@H](CC(C)C)NC(=O)[C@@H]1CCC(=O)N1)C(=O)N[C@@H](CCCNC(=N)N)C(=O)N1CCC[C@H]1C(=O)NCC(N)=O ([pGlu]LNSYGLRPG-NH2) |  | 2300 ng/mL | -1270 ng/mL | 18 ng/mL |  |  |  | 185 ng/mL |

Continued, values first:

| Activity [1] | Activity [2] | Activity [3] | Activity [4] | Activity [5] | Activity [6] | Activity [7] | Activity [8] | SMILES |
| --- | --- | --- | --- | --- | --- | --- | --- | --- |
| 180 ng/mL | 3230 ng/mL | 699 ng/mL | 14 ng/mL | 3080 ng/mL |  |  | 180 ng/mL | CC(C)C[C@H](NC(=O)CNC(=O)[C@H](Cc1ccc(O)cc1)NC(=O)[C@H](CO)NC(=O)[C@H](CC(C)C)NC(=O)[C@@H](NC(=O)[C@@H]1CCC(=O)N1)[C@@H](C)O)C(=O)N[C@@H](CCCNC(=N)N)C(=O)N1CCC[C@H]1C(=O)NCC(N)=O ([pGlu]TLSYGLRPG-NH2) |
| 88 ng/mL |  | -367 ng/mL | -7 ng/mL | 6540 ng/mL |  |  | 90 ng/mL | CC(C)C[C@H](NC(=O)CNC(=O)[C@H](Cc1ccc(O)cc1)NC(=O)[C@H](CO)NC(=O)[C@H](CO)NC(=O)[C@H](CC(C)C)NC(=O)[C@@H]1CCC(=O)N1)C(=O)N[C@@H](CCCNC(=N)N)C(=O)N1CCC[C@H]1C(=O)NCC(N)=O ([pGlu]LSSYGLRPG-NH2) |

— ChEMBL document CHEMBL3272172, “Inhibition of the activity of the luteinizing hormone-releasing hormone (LH-RH) by analogues with variations at positions 2, 3, and 6 and the carboxyl terminus” (J Med Chem, 1977)
